Experimental data taken from ChEMBL document CHEMBL1133492, “Design, synthesis, and biological evaluation of fluoronitrophenyl substituted folate analogues as potential inhibitors of GAR transformylase and AICAR transformylase” (Bioorg Med Chem Lett, 2000).
Calls of active or inactive are those of the source. The rule behind the calls is not given here.

Assays:
[1] = molecular target: T1, Bifunctional purine biosynthesis protein ATIC (Homo sapiens, UniProt P31939); test: In vitro inhibitory activity against Aminoimidazole carboxamide ribonucleotide transformylase pre-incubed for 12 hr at 250 uM
How it was run: (§1)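 The AICAR Tfase assay solution was pre-incubated with inhibitor (250 µM, or 25 µM where the line states) for 12 h at room temperature. The reaction was then started by adding AICAR, and enzyme inhibition was measured.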
Target sequence in this assay (P31939 whole entry, looked up): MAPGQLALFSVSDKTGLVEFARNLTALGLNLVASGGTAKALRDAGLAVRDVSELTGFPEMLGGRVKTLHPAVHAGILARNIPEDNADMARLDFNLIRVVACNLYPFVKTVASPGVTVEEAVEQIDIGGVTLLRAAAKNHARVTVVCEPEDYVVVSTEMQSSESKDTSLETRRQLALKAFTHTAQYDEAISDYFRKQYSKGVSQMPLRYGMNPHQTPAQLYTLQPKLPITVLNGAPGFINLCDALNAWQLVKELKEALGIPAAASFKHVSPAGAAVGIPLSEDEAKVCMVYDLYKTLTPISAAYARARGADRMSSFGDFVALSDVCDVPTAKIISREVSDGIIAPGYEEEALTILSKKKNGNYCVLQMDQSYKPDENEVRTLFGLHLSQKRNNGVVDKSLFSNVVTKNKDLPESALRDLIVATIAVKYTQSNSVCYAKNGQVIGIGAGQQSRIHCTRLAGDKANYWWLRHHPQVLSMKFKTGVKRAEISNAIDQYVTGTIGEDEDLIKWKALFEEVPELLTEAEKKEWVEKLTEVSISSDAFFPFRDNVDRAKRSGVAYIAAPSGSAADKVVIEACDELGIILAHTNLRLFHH

[2] = molecular target: T2, Trifunctional purine biosynthetic protein adenosine-3 (Homo sapiens) (UniProt P22102); test: In vitro inhibitory activity against Glycinamide ribonucleotide transformylase (GAR Tfase) after 3 min at 25 uM; […]
T2 sequence (whole entry): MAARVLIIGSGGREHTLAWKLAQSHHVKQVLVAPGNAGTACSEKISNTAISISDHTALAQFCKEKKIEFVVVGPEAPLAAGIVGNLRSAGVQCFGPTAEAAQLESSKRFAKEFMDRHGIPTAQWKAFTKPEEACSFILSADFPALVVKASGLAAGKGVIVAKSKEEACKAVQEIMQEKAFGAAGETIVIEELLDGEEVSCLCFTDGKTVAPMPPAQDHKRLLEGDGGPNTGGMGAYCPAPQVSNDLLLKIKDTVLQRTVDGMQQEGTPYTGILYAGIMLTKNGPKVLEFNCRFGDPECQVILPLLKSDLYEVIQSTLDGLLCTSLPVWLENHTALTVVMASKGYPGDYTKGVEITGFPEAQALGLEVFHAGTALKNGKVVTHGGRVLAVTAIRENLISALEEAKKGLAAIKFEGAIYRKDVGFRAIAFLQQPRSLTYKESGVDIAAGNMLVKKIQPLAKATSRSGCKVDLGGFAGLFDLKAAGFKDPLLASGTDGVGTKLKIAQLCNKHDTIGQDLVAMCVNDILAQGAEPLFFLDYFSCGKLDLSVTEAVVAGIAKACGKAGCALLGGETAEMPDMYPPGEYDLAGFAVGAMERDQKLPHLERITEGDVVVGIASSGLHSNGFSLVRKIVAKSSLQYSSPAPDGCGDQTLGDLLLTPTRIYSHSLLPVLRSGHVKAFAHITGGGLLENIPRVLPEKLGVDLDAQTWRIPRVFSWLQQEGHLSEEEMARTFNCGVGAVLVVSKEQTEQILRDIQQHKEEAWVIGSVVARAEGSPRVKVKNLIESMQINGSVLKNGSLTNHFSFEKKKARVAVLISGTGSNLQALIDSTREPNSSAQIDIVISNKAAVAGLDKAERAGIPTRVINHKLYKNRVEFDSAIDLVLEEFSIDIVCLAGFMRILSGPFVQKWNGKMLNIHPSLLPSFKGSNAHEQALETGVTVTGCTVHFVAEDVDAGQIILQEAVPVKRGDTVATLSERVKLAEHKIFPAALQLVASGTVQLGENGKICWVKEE

CCRF-CEM [3] = test: Cytotoxicity in the absence of thymidine and presence of hypoxanthine against CCRF-CEM cell line; assay type: functional, cell-based; conditions: Homo sapiens
How it was run: (§2)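 CCRF-CEM cells were grown in purine- and pyrimidine-free medium, with thymidine and/or hypoxanthine added or omitted as each line specifies. The cytotoxic potency was reported as an IC50 (µM).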

CCRF-CEM [4] = test: Cytotoxicity in the absence of hypoxanthine and presence of thymidine against CCRF-CEM cell line; assay type: functional, cell-based; conditions: Homo sapiens; how it was run: as §2
[5] = molecular target: T2, Trifunctional purine biosynthetic protein adenosine-3 (Homo sapiens); test: In vitro inhibitory activity against Glycinamide ribonucleotide transformylase (GAR Tfase+GAR) pre-incubation of 6 hr at 250 uM concentration
CCRF-CEM [6] = test: Cytotoxicity in the absence of thymidine and hypoxanthine against CCRF-CEM cell line; assay type: functional, cell-based; conditions: Homo sapiens; how it was run: as §2
[7] = molecular target: T2, Trifunctional purine biosynthetic protein adenosine-3 (Homo sapiens); test: In vitro inhibitory activity against Glycinamide ribonucleotide transformylase (GAR Tfase) after 1 hr at 25 uM
[8] = molecular target: T2, Trifunctional purine biosynthetic protein adenosine-3 (Homo sapiens); test: In vitro activity against Glycinamide ribonucleotide transformylase (GAR Tfase) after 30 min at 25 uM
[9] = molecular target: T2, Trifunctional purine biosynthetic protein adenosine-3 (Homo sapiens); test: In vitro inhibitory activity against Glycinamide ribonucleotide transformylase (GAR Tfase) after 6 hr at 25 uM
[10] = molecular target: T2, Trifunctional purine biosynthetic protein adenosine-3 (Homo sapiens); test: In vitro inhibitory activity against Glycinamide ribonucleotide transformylase (GAR Tfase) following 3 min pre-incubation at 250 uM concentration
[11] = molecular target: T2, Trifunctional purine biosynthetic protein adenosine-3 (Homo sapiens); test: In vitro activity against Glycinamide ribonucleotide transformylase (GAR Tfase) after 3 min at 25 uM
CCRF-CEM [12] = test: Cytotoxicity in the presence of thymidine and hypoxanthine against CCRF-CEM cell line; assay type: functional, cell-based; conditions: Homo sapiens; how it was run: as §2
[13] = molecular target: T2, Trifunctional purine biosynthetic protein adenosine-3 (Homo sapiens); test: In vitro inhibitory activity at 250 uM concentration against Glycinamide ribonucleotide transformylase (GAR Tfase) pre-incubation time (6 hr).
[14] = molecular target: T2, Trifunctional purine biosynthetic protein adenosine-3 (Homo sapiens); test: In vitro inhibitory activity against Glycinamide ribonucleotide transformylase (GAR Tfase+GAR) following 30 min pre-incubation at 250 uM concentration
[15] = molecular target: T2, Trifunctional purine biosynthetic protein adenosine-3 (Homo sapiens); test: In vitro inhibitory activity against Glycinamide ribonucleotide transformylase (GAR Tfase) after 30 min at 25 uM
[16] = molecular target: T2, Trifunctional purine biosynthetic protein adenosine-3 (Homo sapiens); test: In vitro inhibitory activity against Glycinamide ribonucleotide transformylase (GAR Tfase+GAR) following 3 min pre-incubation at 250 uM concentration
[17] = molecular target: T2, Trifunctional purine biosynthetic protein adenosine-3 (Homo sapiens); test: In vitro inhibitory activity against Glycinamide ribonucleotide transformylase (GAR Tfase) after 3 min at 250 uM; Not active
[18] = molecular target: T1, Bifunctional purine biosynthesis protein ATIC; test: In vitro inhibitory activity against Aminoimidazole carboxamide ribonucleotide transformylase pre-incubated for 12 hr at 250 uM; Not active.; how it was run: as §1
Target sequence in this assay (P31939 whole entry, looked up): as the sequence (P31939 whole entry, looked up) above

[19] = molecular target: T2, Trifunctional purine biosynthetic protein adenosine-3 (Homo sapiens); test: In vitro inhibitory activity against Glycinamide ribonucleotide transformylase (GAR Tfase) after 6 hr at 250 uM; Not active
[20] = molecular target: T2, Trifunctional purine biosynthetic protein adenosine-3 (Homo sapiens); test: In vitro inhibitory activity against Glycinamide ribonucleotide transformylase (GAR Tfase) after 30 min at 250 uM; Not active
[21] = molecular target: T2, Trifunctional purine biosynthetic protein adenosine-3 (Homo sapiens); test: In vitro inhibitory activity against Glycinamide ribonucleotide transformylase (GAR Tfase) after 7 hr at 250 uM
[22] = molecular target: T1, Bifunctional purine biosynthesis protein ATIC; test: In vitro inhibitory activity against Aminoimidazole carboxamide ribonucleotide transformylase; how it was run: as §1
Target sequence in this assay (P31939 whole entry): as the sequence (P31939 whole entry, looked up) above

[23] = molecular target: T2, Trifunctional purine biosynthetic protein adenosine-3 (Homo sapiens); test: In vitro inhibitory activity against Glycinamide ribonucleotide transformylase (GAR Tfase) after 1 hr at 25 uM; […]

Structure (SMILES)	inhibition [1]	IC50 (CCRF-CEM [3])	IC50 (CCRF-CEM [4])	inhibition [5]	IC50 (CCRF-CEM [6])	inhibition [10]	IC50 (CCRF-CEM [12])	inhibition [13]	inhibition [14]	inhibition [16]	inhibition [17]	inhibition [18]	inhibition [19]	inhibition [20]	other results
COC(=O)c1ccc(CN(CCCc2c(N)nc(N)nc2O)c2cc(F)c([N+](=O)[O-])cc2[N+](=O)[O-])cc1	77%	4.3 µM	3.9 µM	0%	2.5 µM	46%	3.5 µM	0%	22%	64%	–	–	–	–	inhibition [2]: inactive; inhibition [7]: 2%; % control activity remaining [8]: 77%; % control activity remaining [9]: 65%; % control activity remaining [11]: 83%; inhibition [15]: 83%
Nc1nc(N)c(CCCNc2cc(F)cc(F)c2[N+](=O)[O-])c(O)n1	–	97 µM	97 µM	–	97 µM	80%	94 µM	53%	–	–	inactive	inactive	inactive	inactive	–
COC(=O)c1ccc(CN(CCc2c(N)nc(N)nc2O)c2cc(F)c(F)cc2[N+](=O)[O-])cc1	–	11 µM	13 µM	22%	12 µM	17%	11 µM	2%	31%	35%	–	inactive	–	–	–
Nc1nc(N)c(CCCNc2cc(F)ccc2[N+](=O)[O-])c(O)n1	–	> 100 µM	> 100 µM	–	> 100 µM	86%	> 100 µM	–	–	–	inactive	inactive	inactive	inactive	inhibition [21]: 64%
COC(=O)c1ccc(CN(CCCc2c(N)nc(N)nc2O)c2cc(F)c(F)cc2[N+](=O)[O-])cc1	94%	66 µM	55 µM	14%	59 µM	44%	53 µM	0%	54%	68%	–	–	–	–	–
Nc1nc(O)c2cc(CN(Cc3ccc(F)c([N+](=O)[O-])c3)c3ccc(C(=O)NC(CCC(=O)O)C(=O)O)cc3)ccc2n1 (centres undefined)	–	–	–	–	–	–	–	–	–	–	–	–	–	–	Ki [22]: 17 µM
Nc1nc(N)c(CCNc2cc(F)c(F)cc2[N+](=O)[O-])c(O)n1	–	37 µM	43 µM	–	55 µM	–	58 µM	–	–	–	inactive	inactive	–	inactive	inhibition [23]: inactive
Nc1nc2c(c(=O)[nH]1)C[C@@H](CCc1ccc(C(=O)N[C@@H](CCC(=O)O)C(=O)O)cc1)CN2 [LOMETREXOL]	–	> 100 µM	0.07 µM	–	0.13 µM	–	> 100 µM	–	–	–	–	–	–	–	–
Nc1nc(N)c(CCCNc2cc(F)c(F)cc2[N+](=O)[O-])c(O)n1	98%	97 µM	> 100 µM	–	97 µM	87%	97 µM	63%	–	–	inactive	–	inactive	inactive	–
